From publication PMC7781173 (Amino Acids, 2021)

What was measured:
[1] = test system: rodent C5; conditions: ref Hoarty et al. [2015]; Ricardo et al. [2017]; cited from earlier work
[2] = target: T1, human C5 (Homo sapiens, UniProt P01031); conditions: ref Hoarty et al. [2015]; Ricardo et al. [2017]; cited from earlier work
[3] = test system: C5b; conditions: prevents assembly of the MAC; ref Yee et al. [2015]; cited from earlier work
[4] = test system: C5; conditions: background statement, reference not given; cited from earlier work
[5] = target: T1, human C5; test: Ex vivo human whole blood assay; assay type: cell-based; conditions: summary statement
Procedure, shortened: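 Fresh blood from healthy volunteers, anticoagulated with lepirudin at 50 μg/mL. Pre-treated with test compound (1 nM to 1 μM) for 30 min at 37 °C, then stimulated with E. coli O111:B4 LPS at 200 ng/mL for 24 h at 37 °C. Centrifuged at 2000×g for 10 min at 4 °C; plasma C5a quantified by commercial ELISA. Concentration–response format.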

T1 sequence (P01031 19-673 limits assumed): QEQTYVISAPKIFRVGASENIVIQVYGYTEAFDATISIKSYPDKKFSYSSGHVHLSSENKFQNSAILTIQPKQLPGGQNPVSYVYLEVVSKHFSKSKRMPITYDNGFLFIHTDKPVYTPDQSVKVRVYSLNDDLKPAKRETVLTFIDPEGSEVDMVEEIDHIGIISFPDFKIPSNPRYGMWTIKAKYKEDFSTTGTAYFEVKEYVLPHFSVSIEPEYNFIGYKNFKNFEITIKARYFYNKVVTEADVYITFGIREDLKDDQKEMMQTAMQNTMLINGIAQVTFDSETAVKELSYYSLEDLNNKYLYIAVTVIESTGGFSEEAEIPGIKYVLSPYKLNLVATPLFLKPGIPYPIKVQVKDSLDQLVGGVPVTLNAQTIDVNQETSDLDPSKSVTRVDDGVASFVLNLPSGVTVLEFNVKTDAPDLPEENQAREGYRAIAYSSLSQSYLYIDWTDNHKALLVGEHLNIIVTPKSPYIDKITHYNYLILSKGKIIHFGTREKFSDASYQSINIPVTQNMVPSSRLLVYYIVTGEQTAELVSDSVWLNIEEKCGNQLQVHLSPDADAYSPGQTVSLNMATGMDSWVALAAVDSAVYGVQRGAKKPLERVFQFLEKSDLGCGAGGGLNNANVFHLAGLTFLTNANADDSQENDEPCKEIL
T1 sequence (P01031 678-1676 limits assumed): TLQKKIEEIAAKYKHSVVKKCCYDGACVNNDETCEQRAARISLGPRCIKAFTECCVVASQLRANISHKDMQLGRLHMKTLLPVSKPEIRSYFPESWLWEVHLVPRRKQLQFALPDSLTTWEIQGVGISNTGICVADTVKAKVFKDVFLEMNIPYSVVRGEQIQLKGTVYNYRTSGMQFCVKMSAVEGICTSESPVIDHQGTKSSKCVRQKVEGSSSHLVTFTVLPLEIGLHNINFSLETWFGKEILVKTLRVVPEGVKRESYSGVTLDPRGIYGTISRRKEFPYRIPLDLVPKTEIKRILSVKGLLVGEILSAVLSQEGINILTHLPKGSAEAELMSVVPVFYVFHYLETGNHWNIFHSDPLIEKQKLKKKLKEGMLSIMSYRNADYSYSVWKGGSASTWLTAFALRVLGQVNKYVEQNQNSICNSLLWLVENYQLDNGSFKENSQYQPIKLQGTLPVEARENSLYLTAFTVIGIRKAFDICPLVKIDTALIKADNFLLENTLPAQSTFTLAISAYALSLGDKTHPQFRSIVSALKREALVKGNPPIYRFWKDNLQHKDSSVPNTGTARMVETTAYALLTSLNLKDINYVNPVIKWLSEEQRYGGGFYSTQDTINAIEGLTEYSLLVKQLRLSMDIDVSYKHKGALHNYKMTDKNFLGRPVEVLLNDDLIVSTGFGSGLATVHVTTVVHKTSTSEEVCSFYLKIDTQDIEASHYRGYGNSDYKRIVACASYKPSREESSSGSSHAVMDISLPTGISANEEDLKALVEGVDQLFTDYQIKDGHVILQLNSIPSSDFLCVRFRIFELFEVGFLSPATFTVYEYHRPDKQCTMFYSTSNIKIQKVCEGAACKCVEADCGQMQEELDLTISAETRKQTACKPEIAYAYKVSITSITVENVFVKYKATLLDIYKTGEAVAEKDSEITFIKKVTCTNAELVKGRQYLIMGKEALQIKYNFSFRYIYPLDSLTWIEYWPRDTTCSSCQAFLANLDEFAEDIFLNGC

LPS-induced C5a production from human blood [5]: blocks LPS-induced C5a production
Substance: zilucoplan
rodent C5 cleavage [1]: little to no effect | human C5 cleavage [2]: does bind and inhibit human C5 cleavage | binding to C5b; C5b binding to C6 [3]: binds to C5b, thereby competitively inhibiting C5b binding to C6 | C5 cleavage [4]: inhibit C5 cleavage
